Bioassay records as filed in PubChem BioAssay.
This is a sample that favours compounds with a hit; in the whole collection about 2.1% have one here.
ARNT-TACC3 inh = disruptors of human ARNT/TACC3 interaction | Q9Y6A5 | AlphaScreen His-ARNT PAS-B/GST-TACC3 binding, luminescence; TACC3 fragment carries E629A point mutation | inhibition, % at 9.99 µM | hit rate 0.66% among 390,000 | AID 623870;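 active = mean inhibition of replicates at least 50% and at least half of replicates each reaching 50%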;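 also: 0% = complete ARNT plus TACC3 wells and 100% = ARNT alone without TACC3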
UCH37 inh = human UCH37 deubiquitinating enzyme inhibition | Q9Y5K5 | purified proteasome/UCH37, Ub-AMC cleavage fluorescence | inhibition, % (test concentration not listed) | hit rate 0.33% among 330,000;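 active = mean inhibition over replicate wells above about 20%, limit read from the data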;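 also: 0% = compound-free wells with enzyme and 100% = wells lacking proteasome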
Target sequence (Q9Y5K5 whole entry, looked up): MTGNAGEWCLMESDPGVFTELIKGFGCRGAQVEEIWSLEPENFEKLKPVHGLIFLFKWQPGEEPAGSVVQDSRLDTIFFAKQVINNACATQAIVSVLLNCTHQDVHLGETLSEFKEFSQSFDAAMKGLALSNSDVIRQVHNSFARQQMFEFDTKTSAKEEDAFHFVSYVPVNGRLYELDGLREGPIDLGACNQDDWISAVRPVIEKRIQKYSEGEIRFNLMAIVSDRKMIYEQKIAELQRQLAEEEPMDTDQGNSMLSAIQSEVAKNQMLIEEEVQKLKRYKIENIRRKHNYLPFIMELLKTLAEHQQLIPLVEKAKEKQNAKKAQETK
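Material: human UCH37 enzyme supplied as purified proteasome complex. Measure: % inhibition of Ub-AMC cleavage fluorescence. Medium: pH 7.4 Tris-HCl (50 mM) with ovalbumin, ATP-MgCl2, DTT. Times: 30 min preincubation with enzyme, 25 min cleavage at room temperature. Detection: AMC fluorescence intensity at 355/460 nm.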
Efflux pump inh = antifungal efflux pump inhibition, Nile Red retention | S. cerevisiae Candida pump triplex | hit rate 0.44% among 330,000 | inhibition, % at 10 µM;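 active = plate passing quality check with inhibition over a set limit, or well fluorescence over plate mean plus 4 SD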;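 also: Nile Red retained in pooled yeast measured as flow cytometry median fluorescence; 0% = buffer negative control and 100% = Enniatin B positive control; higher means more Nile Red kept so more efflux inhibition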
RTF Ca sens act = increases calcium sensitivity of human cardiac regulated thin filaments; P19429+P45379; IANBD-labeled TnC RTF fluorescence at EC20 calcium; 0% EC20 calcium, 100% full calcium; activation, % at 7.2 µM; hit rate 0.24% among 340,000;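 active = activation above the mean over all tested compounds plus 3 SD, cut at about 30% in these data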;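 also: rise in fluorescence read as greater calcium sensitivity of cardiac thin filaments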
Cardiac RTF inh = cardiac RTF calcium desensitization | inhibition, % at 7.15 µM | IANBD-labeled cardiac RTF, Ca2+ fluorescence | P19429+P45379 | hit rate 0.12% among 340,000;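 active = inhibition above the mean inhibition of all tested compounds plus 3 SD, cut at about 17% in these data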;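 also: assay run at fixed EC70 calcium of 1.6 mM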
SUMO Mot1 rescue = blocks SUMOylation pathway, rescuing yeast Mot1-301 growth; hit rate 1% among 320,000; S. cerevisiae Mot1-301 growth rescue, ATP luminescence, 38.5C; percent above DMSO median, 100 means doubled; growth rescue, % at 18.8 µM;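 active = every valid replicate shows activation above 250% relative to neutral control wells; inactive = the rest, any valid replicate at or below 250%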;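 also: OY570 slx delta 5 strain wells were the positive control but not used for scaling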
Starred values were filed as active, the others as inactive; i = inactive; / = not tested or not shown; + = active, no number.

SMILES	ARNT-TACC3 inh	UCH37 inh	Efflux pump inh	RTF Ca sens act	Cardiac RTF inh	SUMO Mot1 rescue
Cc1ccc(C=NNc2ccc3ccccc3n2)o1	/	-28	/	/	/	/
CN1CCN(N=Cc2ccc(N(c3ccccc3)c3ccccc3)cc2)CC1	/	-34	/	/	/	/
N#CC1=C(N)NC(SCc2ccccc2)=C(C#N)C12CCCC2	0	21*	4	11	3	-11
Cc1ccc2nc(C)c(C(=O)NN=Cc3ccco3)cc2c1	/	6	/	/	/	/
O=C(CSc1nc2ccccc2c(=O)n1-c1ccc(Cl)cc1)NN=C/C=C/c1ccccc1[N+](=O)[O-]	/	7	/	/	/	/
CC(C)(C)[C@@H]1CCC(=O)N(CC[C@H](N=[N+]=[N-])c2ccccc2)CC1	-5	28*	0	2	-4	-15
COC(=O)c1ccc(=O)c2nc3/c(=C/O)c(O)cc(=O)c3[nH]c12	59*	/	0	-9	16	137
CCC(=O)c1ccc(OCC(O)CN2CCN(S(=O)(=O)N3CCCCC3)CC2)cc1 (stereo not drawn)	-1	6	0	-1	-8	286*
Cc1nnsc1Sc1ccccn1	-1	2	0	-1	0	-9
COC(=O)/C=C1/S/C(=N/NC(=O)c2ccc(OC)cc2)NC1=O	/	25*	0	1	-2	6
COc1ccc(-c2cc(C(=O)N3CCN(c4ccccc4)CC3)c3ccccc3n2)cc1OC	6	-10	0	-7	-3	-7
O=S(=O)(c1ccc(N2CCCC2)nc1)N1CCCC1	-2	0	0	0	-10	2
Cn1nccc1NC(=O)Nc1cccc(Cl)c1Cl	-10	1	0	61*	3	-16
Cc1nnc(N/N=C/c2ccc(Br)cc2)n1N	-7	/	0	-6	-6	121
c1ccc(-c2cnn3c(-c4ccccc4)c(-c4ccccc4)nc3n2)cc1	-2	-6	/	378*	-237	/
CC(C)NC(=O)Nc1cccc2c1O[C@H](CN(C)C(=O)NC(C)C)[C@@H](C)CN([C@H](C)CO)C2=O	-8	20*	0	-2	-6	-4
COc1ccc2cc3c(N)nn(C(=O)c4ccc(F)cc4)c3nc2c1	10	0	0	2	-2	14
Oc1[nH]c2ccc(Br)cc2c1N=Nc1ccc(F)cc1	-8	3	0	467*	i	36
O=C(NC(C(=O)NN=Cc1cccc2ccccc12)c1n[nH]c(=O)c2ccccc12)c1ccccc1 (stereo not drawn)	/	5	/	/	/	/
CCCCC[n+]1ccn(C2=C([O-])c3ccccc3C(=O)/C2=N\S(=O)(=O)c2ccccc2)c1	2	24*	0	-4	-15	/
S=c1[nH]nc(-c2ccco2)n1N=C/C(Cl)=C/c1ccccc1	/	5	/	/	/	/
COc1ccc(NC(=O)N(C)C[C@@H]2OCCCC[C@@H](C)Oc3ccc(NS(=O)(=O)c4ccc(OC)cc4)cc3C(=O)N([C@@H](C)CO)C[C@H]2C)cc1	24*	/	/	/	/	/
COc1ccccc1CNCc1ccc(C)cc1	-3	2	0	4	0	-18
CC(=O)n1c2ccccc2c2ccccc21	-4	0	0	3	-1	7
Cc1ccccc1C=NNC(=O)c1ccccc1-n1cccc1	/	2	/	/	/	/
SMILES	ARNT-TACC3 inh	UCH37 inh	Efflux pump inh	RTF Ca sens act	Cardiac RTF inh	SUMO Mot1 rescue
Fc1ccc(C=NNc2nc3ccccc3[nH]2)cc1F	/	4	/	/	/	/
COc1ccccc1C(=O)Nc1nnc(S(=O)(=O)N2CCCCCC2)s1	-4	3	0	5	-3	337*
COc1ccc(C(CC(=O)Nc2ccc(C)cn2)N2Cc3ccccc3C2=O)cc1 (stereo not drawn)	35*	0	0	-5	-6	1
O=C(CN1CCN(S(=O)(=O)c2ccc(Br)cc2)CC1)NN=Cc1ccc(Br)s1	/	5	/	/	/	/
Cc1nn(Cc2c(F)c(F)c(F)c(F)c2F)c(C)c1NC(=O)c1nn(C)cc1Br	-4	-3	0	4	-2	8
C=CCN1C(=O)/C(=C/C(=O)OC)SC1=NNC(=O)c1ccccc1	/	4	/	/	/	/
O=C(N/N=C/c1ccccn1)c1cc([N+](=O)[O-])cc([N+](=O)[O-])c1	61*	/	0	1	-5	11
COc1cc(C=NNC(N)=O)cc(Br)c1OCc1ccccc1C	/	0	/	/	/	/
COc1ccccc1NC(=S)NN=C(C)c1ccccn1	65*	/	/	-1	-3	/
O=C(c1ccc(-c2cc(O)c3ncccc3c2)cc1)N1CCNCC1	66*	5	0	0	1	162
NC(=S)N=Nc1c(O)cc(O)c2[nH]c(=O)ccc12	64*	/	/	-1	12	/
Oc1[nH]c2ccccc2c1N=Nc1ccc(F)cc1	-2	2	0	34*	-75	22
Cc1ncc(CO)c(/C=N/NC(=O)c2cc3c(s2)CCCC3)c1O	62*	/	0	5	-7	-1
CN(C)c1ccc(C=c2c3cc(O)ccc3n3c2cc(-c2ccccc2)[n+]3C)cc1	60*	/	/	3	2	/
O=C(CN1C(=O)NC2NC(=O)NC21)N/N=C/c1ccccc1O (stereo not drawn)	66*	/	0	-1	9	4
C[C@H](CO)N1C[C@H](C)[C@@H](CN(C)C(=O)CCC(F)(F)F)OCCCC[C@H](C)Oc2ccc(NC(=O)CCCN(C)C)cc2C1=O	25*	/	/	/	/	/
Cc1ccc(C=NNC(=O)CC2N=C(Cc3ccccc3)NNC2=O)cc1 (stereo not drawn)	/	-5	/	/	/	/
COc1ccc(C=NNc2nonc2N)cc1OC	/	5	/	/	/	/
CCOC(=O)N1CCN(C(=O)c2cc(COc3cccc(C(F)(F)F)c3)on2)CC1	4	-3	0	1	2	-14
Cc1ccc2c(c1)c1nnc(SCC(=O)N3CCCc4ccccc43)nc1n2CC(=O)O	67*	11	0	-4	2	334
O=C(c1ccccn1)N1CCN(c2cccc(C(F)(F)F)c2)CC1	-7	0	0	7	-7	363*
CN(C)/C=C1\N=C(c2ccccc2)OC1=O	/	20*	0	-6	1	-12
CC(C)(C)S(=O)(=O)c1cnc(-c2ccccn2)nc1N	59*	4	0	-7	-9	-6
C/C=C/c1cccc(-c2nc(C(=O)NCc3ccc(OC)cc3)cc3c2[C@H](CCO)N([S@@](=O)C(C)(C)C)C3)c1	-1	/	/	/	/	/
CCN(CC)c1ccc(C=Nc2cccnc2Cl)c(O)c1	+	14	0	-1	-9	1
